The results in this text go back to ChEMBL document CHEMBL1142938 (J Med Chem, 2007).

Molecules are shown by their SMILES.

The target in assay [1] is Adenosine receptors; A2a & A3 (Homo sapiens) (UniProt P0DMS8+P29274). In words: Selectivity for human adenosine A3 receptor over human adenosine A2A receptor. Type of assay: protein assay.
Another assay has as its target T1, Adenosine receptor A3 (Homo sapiens, UniProt P0DMS8).
T1 sequence (P0DMS8 whole entry): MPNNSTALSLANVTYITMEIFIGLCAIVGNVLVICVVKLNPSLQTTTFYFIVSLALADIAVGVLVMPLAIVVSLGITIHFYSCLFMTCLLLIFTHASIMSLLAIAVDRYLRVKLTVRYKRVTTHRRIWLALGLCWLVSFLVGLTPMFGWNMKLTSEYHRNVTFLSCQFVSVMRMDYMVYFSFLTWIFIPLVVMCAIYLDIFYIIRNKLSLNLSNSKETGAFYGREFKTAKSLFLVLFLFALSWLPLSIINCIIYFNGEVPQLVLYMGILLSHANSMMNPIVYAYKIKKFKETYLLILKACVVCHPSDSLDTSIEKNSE
In words: Displacement of [3H]NECA from human recombinant adenosine A3 receptor expressed in CHO cells. The assay is classed as cell-based. In short, it runs like this: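 [3H]NECA used at 10 nM as radioligand in competition experiments, stably transfected CHO cells. Nonspecific binding defined with 1 mM theophylline. Ki from nonlinear curve fitting.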
A general note: Loss of bound radioactivity is the signal in a displacement assay; it reports binding, not function.

Assay [2] deals with Adenosine receptors; A1 & A3 (Homo sapiens) (UniProt P30542+P0DMS8). In words: Selectivity for human adenosine A3 receptor over human adenosine A1 receptor. Type of assay: protein assay.
A further assay deals with Adenosine receptor A2a (Homo sapiens, UniProt P29274). The assay can be described thus: Displacement of [3H]NECA from human recombinant adenosine A2A receptor expressed in CHO cells. The assay is classed as cell-based. In short, it runs like this: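 Competition binding with [3H]NECA at 30 nM on stably transfected CHO cells. Nonspecific binding defined with 1 mM theophylline. Dissociation constants (Ki) obtained by nonlinear curve fitting.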

The target of another assay is T2, Adenosine receptor A1 (Homo sapiens, UniProt P30542).
T2 sequence (P30542 whole entry): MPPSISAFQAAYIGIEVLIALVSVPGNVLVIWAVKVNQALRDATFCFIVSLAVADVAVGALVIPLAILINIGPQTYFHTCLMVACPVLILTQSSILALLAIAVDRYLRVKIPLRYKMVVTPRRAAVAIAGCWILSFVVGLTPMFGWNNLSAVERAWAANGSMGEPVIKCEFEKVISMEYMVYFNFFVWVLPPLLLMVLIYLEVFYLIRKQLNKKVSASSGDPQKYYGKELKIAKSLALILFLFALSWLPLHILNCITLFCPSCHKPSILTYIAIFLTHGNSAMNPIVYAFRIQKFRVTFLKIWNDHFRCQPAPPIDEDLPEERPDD
In words: Displacement of [3H]CCPA from human recombinant adenosine A1 receptor expressed in CHO cells. Type of assay: cell-based.

The Ki is a dissociation constant, usually derived from enzyme kinetics or from competition with a known ligand.

Sequence of Adenosine receptor A2a (P29274 whole entry): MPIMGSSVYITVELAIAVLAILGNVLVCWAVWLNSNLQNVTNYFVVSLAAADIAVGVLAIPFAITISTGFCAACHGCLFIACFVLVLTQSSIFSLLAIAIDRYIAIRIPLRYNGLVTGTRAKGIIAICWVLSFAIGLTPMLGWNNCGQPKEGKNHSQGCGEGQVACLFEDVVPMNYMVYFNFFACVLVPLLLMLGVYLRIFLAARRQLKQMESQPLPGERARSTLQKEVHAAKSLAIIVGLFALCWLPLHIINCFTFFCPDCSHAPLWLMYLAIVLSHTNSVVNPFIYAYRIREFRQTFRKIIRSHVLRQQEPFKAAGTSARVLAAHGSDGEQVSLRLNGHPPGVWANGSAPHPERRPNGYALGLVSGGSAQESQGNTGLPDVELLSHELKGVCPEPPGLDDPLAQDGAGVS

On to `CONc1nc(C#Cc2cccnc2)nc2c1ncn2[C@@H]1O[C@H](CO)[C@@H](O)[C@H]1O`, for which the Ratio Ki in assay [1] is 1600; in assay [2], 32. Moreover, the Ki at Adenosine receptor A3 was determined as 7.9 nM; at Adenosine receptor A2a, 12500 nM; at Adenosine receptor A1, 255 nM.

Take `CONc1nc(C#CCC(C)O)nc2c1ncn2[C@@H]1O[C@H](CO)[C@@H](O)[C@H]1O` (stereo partly drawn): the Ratio Ki worked out at 140 in assay [1] and 18 in assay [2]. Besides, the Ki worked out at 5.4 nM at Adenosine receptor A3, 758 nM on Adenosine receptor A2a and 95 nM at Adenosine receptor A1.

With `CONc1nc(C#CCCCC#N)nc2c1ncn2[C@@H]1O[C@H](CO)[C@@H](O)[C@H]1O`, the Ratio Ki in assay [1] came out at 444; in assay [2], 69. In addition, the results for the Ki at Adenosine receptor A3, at Adenosine receptor A2a and at Adenosine receptor A1 were 4.1 nM, 1820 nM and 282 nM, respectively.

On to `CONc1nc(C#Cc2ccc(OC)cc2)nc2c1ncn2[C@@H]1O[C@H](CO)[C@@H](O)[C@H]1O`, for which the results for the Ratio Ki in assay [1] and in assay [2] were 414 and 435, respectively. Moreover, the Ki is 4.3 nM on Adenosine receptor A3, 1780 nM at Adenosine receptor A2a and 1870 nM at Adenosine receptor A1.

As to `CNC(=O)[C@H]1O[C@@H](n2cnc3c(NOC)nc(C#Cc4ccc(C)cc4)nc32)[C@H](O)[C@@H]1O`, the Ratio Ki in assay [1] was 4500; in assay [2], 3600. The Ki on Adenosine receptor A3 is 3.3 nM; at Adenosine receptor A2a it was 14700 nM.

In the case of `CONc1nc(C#C[Si](C)(C)C)nc2c1ncn2[C@@H]1O[C@H](CO)[C@@H](O)[C@H]1O`, the Ratio Ki in assay [1] amounted to 441; in assay [2] it was 1.7. In addition, the inhibitory constant (Ki) at Adenosine receptor A3 was 13 nM; on Adenosine receptor A2a it was 5740 nM; at Adenosine receptor A1, 22 nM.

For `CCCCCc1ccc(C#Cc2nc(NOC)c3ncn([C@@H]4O[C@H](C(=O)NC)[C@@H](O)[C@H]4O)c3n2)cc1`, the results for the Ratio Ki in assay [1] and in assay [2] were 576 and 874, respectively. In addition, the Ki on Adenosine receptor A3 was 55 nM; on Adenosine receptor A2a, 31700 nM; at Adenosine receptor A1, 48100 nM.

For `CNC(=O)[C@H]1O[C@@H](n2cnc3c(NOC)nc(I)nc32)[C@H](O)[C@@H]1O`, the Ratio Ki in assay [1] is 7100; in assay [2] it was 90. The figures for the inhibition constant Ki at Adenosine receptor A3, at Adenosine receptor A2a and on Adenosine receptor A1 were 1.7 nM, 12100 nM and 153 nM, respectively.

Consider `CCNC(=O)[C@H]1O[C@@H](n2cnc3c(NOC)nc(C#Cc4ccccn4)nc32)[C@H](O)[C@@H]1O`, for which the Ratio Ki in assay [1] is 4000; in assay [2], 109. For the same compound, the results for the Ki on Adenosine receptor A3, at Adenosine receptor A2a and at Adenosine receptor A1 were 1.6 nM, 6460 nM and 175 nM, respectively.

In the case of `CCNC(=O)[C@H]1O[C@@H](n2cnc3c(NOC)nc(I)nc32)[C@H](O)[C@@H]1O`, the Ratio Ki in assay [1] came out at 1900; in assay [2] it was 19. Further, the Ki was determined as 2.8 nM at Adenosine receptor A3, 5290 nM at Adenosine receptor A2a and 53 nM at Adenosine receptor A1.

For `CCNC(=O)[C@H]1O[C@@H](n2cnc3c(NOC)nc(C#Cc4ccc(C(C)=O)cc4)nc32)[C@H](O)[C@@H]1O`, the Ratio Ki in assay [1] is 1100; in assay [2], 307. Besides, the Ki on Adenosine receptor A3 came to 4 nM; at Adenosine receptor A2a, 4210 nM; at Adenosine receptor A1, 1230 nM.

With `C#Cc1nc(NOC)c2ncn([C@@H]3O[C@H](CO)[C@@H](O)[C@H]3O)c2n1`, the figures for the Ratio Ki in assay [1] and in assay [2] were 136 and 1, respectively. For the same compound, the inhibitory constant (Ki) at Adenosine receptor A3 amounted to 23 nM; at Adenosine receptor A2a, 3140 nM; on Adenosine receptor A1, 25 nM.

For `CNC(=O)[C@H]1O[C@@H](n2cnc3c(NOC)nc(C#Cc4ccc(F)cc4)nc32)[C@H](O)[C@@H]1O`, the values for the Ratio Ki in assay [1] and in assay [2] were 9800 and 1600, respectively. Also, the Ki on Adenosine receptor A3 was 1.9 nM; at Adenosine receptor A2a, 18700 nM; on Adenosine receptor A1 it was 3000 nM.

Take `CCCCC#Cc1nc(NOC)c2ncn([C@@H]3O[C@H](CO)[C@@H](O)[C@H]3O)c2n1`: the Ratio Ki was found to be 95 in assay [1] and 35 in assay [2]. Besides, the Ki on Adenosine receptor A3 is 2.8 nM; on Adenosine receptor A2a, 267 nM; at Adenosine receptor A1 it was 97 nM.

For `CCNC(=O)[C@H]1O[C@@H](n2cnc3c(NOC)nc(C#Cc4ccc(C)cc4)nc32)[C@H](O)[C@@H]1O`, the Ratio Ki in assay [1] was found to be 676; in assay [2], 209. The Ki is 6.8 nM at Adenosine receptor A3, 4600 nM on Adenosine receptor A2a and 1420 nM at Adenosine receptor A1.

As to `CCNC(=O)[C@H]1O[C@@H](n2cnc3c(N)nc(C#Cc4ccccc4)nc32)[C@H](O)[C@@H]1O`, the values for the Ratio Ki in assay [1] and in assay [2] were 100 and 90, respectively.

With `CONc1nc(C#Cc2ccncc2)nc2c1ncn2[C@@H]1O[C@H](CO)[C@@H](O)[C@H]1O`, the figures for the Ratio Ki in assay [1] and in assay [2] were 1100 and 198, respectively. Besides, the inhibitory constant (Ki) at Adenosine receptor A3 stood at 6 nM; at Adenosine receptor A2a it was 6310 nM; on Adenosine receptor A1 it was 1190 nM.

In the case of `CCCCCc1ccc(C#Cc2nc(NOC)c3ncn([C@@H]4O[C@H](C(=O)NCC)[C@@H](O)[C@H]4O)c3n2)cc1`, the Ratio Ki is 399 in assay [1] and 60 in assay [2]. The results for the Ki on Adenosine receptor A3, at Adenosine receptor A2a and at Adenosine receptor A1 were 68 nM, 27100 nM and 4090 nM, respectively.

`CONc1nc(C#Cc2ccc(C(N)=O)cc2)nc2c1ncn2[C@@H]1O[C@H](CO)[C@@H](O)[C@H]1O`: the Ratio Ki in assay [1] was determined as 602; in assay [2], 173. Also, the Ki at Adenosine receptor A3 was determined as 5.2 nM; at Adenosine receptor A2a, 3130 nM; on Adenosine receptor A1, 901 nM.

Consider `CONc1nc(C#Cc2ccc(C)cc2)nc2c1ncn2[C@@H]1O[C@H](CO)[C@@H](O)[C@H]1O`, for which the Ratio Ki is 6000 in assay [1] and 234 in assay [2]. Moreover, the figures for the Ki on Adenosine receptor A3, at Adenosine receptor A2a and at Adenosine receptor A1 were 5.9 nM, 35100 nM and 1380 nM, respectively.

For `CCCCCc1ccc(C#Cc2nc(NOC)c3ncn([C@@H]4O[C@H](CO)[C@@H](O)[C@H]4O)c3n2)cc1`, the values for the Ratio Ki in assay [1] and in assay [2] were 167 and 19, respectively. For the same compound, the Ki on Adenosine receptor A3 turned out to be 39 nM; on Adenosine receptor A2a it was 6520 nM; at Adenosine receptor A1, 730 nM.

For the compound `CONc1nc(C#Cc2ccc(F)cc2)nc2c1ncn2[C@@H]1O[C@H](CO)[C@@H](O)[C@H]1O`, the figures for the Ratio Ki in assay [1] and in assay [2] were 900 and 634, respectively. Besides, the Ki on Adenosine receptor A3 stood at 4.4 nM; at Adenosine receptor A2a, 3960 nM; on Adenosine receptor A1, 2790 nM.

Consider `CCNC(=O)[C@H]1O[C@@H](n2cnc3c(NOC)nc(C#Cc4ccc(F)cc4)nc32)[C@H](O)[C@@H]1O`, for which the Ratio Ki came out at 2000 in assay [1] and 587 in assay [2]. The Ki at Adenosine receptor A3 came to 3.2 nM; at Adenosine receptor A2a, 6290 nM; at Adenosine receptor A1, 1880 nM.

With `CONc1nc(I)nc2c1ncn2[C@@H]1O[C@H](CO)[C@@H](O)[C@H]1O`, the Ratio Ki in assay [1] amounted to 1700; in assay [2], 8. For the same compound, the figures for the Ki on Adenosine receptor A3, at Adenosine receptor A2a and on Adenosine receptor A1 were 7.4 nM, 12400 nM and 58 nM, respectively.

Take `Nc1nc(C#Cc2ccccc2)nc2c1ncn2[C@@H]1O[C@H](CO)[C@@H](O)[C@H]1O`: the Ratio Ki in assay [1] was 23; in assay [2], 24.

On to `CONc1nc(C#Cc2cccc(C(F)(F)F)c2)nc2c1ncn2[C@@H]1O[C@H](CO)[C@@H](O)[C@H]1O`, for which the Ratio Ki in assay [1] was 360; in assay [2], 106. For the same compound, the Ki at Adenosine receptor A3 worked out at 23 nM; on Adenosine receptor A2a, 8270 nM; at Adenosine receptor A1, 2450 nM.
